Source: ChEMBL document CHEMBL2375313, “Synthesis, in vitro antitumor evaluation and DNA-binding study of novel tetrahydroquinolines and some derived tricyclic and tetracyclic ring systems” (Eur J Med Chem, 2013)
Values after ≈ are worked out from the molar mass of the structure shown. Active and inactive are the calls of the source. The calls are words filed in the database; no cut-off is given here.

Key:
HCT-116 = test: Cytotoxicity against human HCT116 cells assessed as growth inhibition at 10 uM after 48 hrs by sulphorhodamine B assay; format: functional; settings: HCT-116, 48 h, read-out: GI
In short: (§1)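 NCI-60 one-dose screen per the NCI Drug Evaluation Branch protocol. Cells given a single 10 µM concentration with 48 h continuous exposure. Growth estimated by sulphorhodamine B protein assay. Result expressed as percentage growth inhibition relative to untreated growth.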

RXF 393 = test: Cytotoxicity against human RXF393 cells assessed as growth inhibition at 10 uM after 48 hrs by sulphorhodamine B assay; format: functional; settings: RXF 393, 48 h, read-out: GI; in short: as §1
[1] = Cytotoxicity against human EKVX cells assessed as growth inhibition at 10 uM after 48 hrs by sulphorhodamine B assay; format: functional; settings: read-out: GI; in short: as §1
CCRF-CEM = test: Cytotoxicity against human CCRF-CEM cells assessed as growth inhibition at 10 uM after 48 hrs by sulphorhodamine B assay; format: functional; settings: read-out: GI; in short: as §1
SF-295 = test: Cytotoxicity against human SF295 cells assessed as growth inhibition at 10 uM after 48 hrs by sulphorhodamine B assay; format: functional; settings: SF-295, 48 h, read-out: GI; in short: as §1
HCT-15 = test: Cytotoxicity against human HCT15 cells assessed as growth inhibition at 10 uM after 48 hrs by sulphorhodamine B assay; format: functional; settings: HCT-15, 48 h, read-out: GI; in short: as §1
NCI-H23 = test: Cytotoxicity against human NCI-H23 cells assessed as growth inhibition at 10 uM after 48 hrs by sulphorhodamine B assay; format: functional; settings: NCI-H23, 48 h, read-out: GI; in short: as §1
A498 = test: Cytotoxicity against human A498 cells assessed as growth inhibition at 10 uM after 48 hrs by sulphorhodamine B assay; format: functional; settings: A498, 48 h, read-out: GI; in short: as §1
UACC-62 = test: Cytotoxicity against human UACC62 cells assessed as growth inhibition at 10 uM after 48 hrs by sulphorhodamine B assay; format: functional; settings: UACC-62, 48 h, read-out: GI; in short: as §1
MCF7 = test: Cytotoxicity against human MCF7 cells assessed as growth inhibition at 10 uM after 48 hrs by sulphorhodamine B assay; format: functional; settings: MCF7, 48 h, read-out: GI; in short: as §1
SK-MEL-5 = test: Cytotoxicity against human SK-MEL-5 cells assessed as growth inhibition at 10 uM after 48 hrs by sulphorhodamine B assay; format: functional; settings: SK-MEL-5, 48 h, read-out: GI; in short: as §1
SNB-19 = test: Cytotoxicity against human SNB19 cells assessed as growth inhibition at 10 uM after 48 hrs by sulphorhodamine B assay; format: functional; settings: SNB-19, 48 h, read-out: GI; in short: as §1
HOP-92 = test: Cytotoxicity against human HOP92 cells assessed as growth inhibition at 10 uM after 48 hrs by sulphorhodamine B assay; format: functional; settings: HOP-92, 48 h, read-out: GI; in short: as §1
[2] = Displacement of methyl green from DNA (unknown origin) after 24 hrs
In short: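 DNA-methyl green complex was stirred in 0.05 M Tris-HCl pH 7.5 with 7.5 mmol MgSO4 at 37 °C for 24 h. Compound was dried down from EtOH in tubes and the DNA-methyl green solution added. A630 was read initially and after 24 h dark incubation at room temperature, corrected and normalized to untreated complex. IC50 is the concentration giving a 50% absorbance decrease; mean ± SD, n = 6.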

LOX IMVI = test: Cytotoxicity against human LOXIMVI cells assessed as growth inhibition at 10 uM after 48 hrs by sulphorhodamine B assay; format: functional; settings: read-out: GI; in short: as §1
OVCAR-4 = test: Cytotoxicity against human OVCAR4 cells assessed as growth inhibition at 10 uM after 48 hrs by sulphorhodamine B assay; format: functional; settings: OVCAR-4, 48 h, read-out: GI; in short: as §1
MDA-MB-435 = test: Cytotoxicity against human MDA-MB-435 cells assessed as growth inhibition at 10 uM after 48 hrs by sulphorhodamine B assay; format: functional; settings: MDA-MB-435, 48 h, read-out: GI; in short: as §1
SNB-75 = test: Cytotoxicity against human SNB75 cells assessed as growth inhibition at 10 uM after 48 hrs by sulphorhodamine B assay; format: functional; settings: SNB-75, 48 h, read-out: GI; in short: as §1
ACHN = test: Cytotoxicity against human ACHN cells assessed as growth inhibition at 10 uM after 48 hrs by sulphorhodamine B assay; format: functional; settings: read-out: GI; in short: as §1
[3] = Binding affinity to DNA (unknown origin) at 5 mg/mL by RP-TLC plate analysis
In short: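 Reversed-phase C18 TLC plates pre-developed in methanol/water 8:2. Compound spotted at origin (5 mg/mL in methanol), then DNA (1 mg/mL in water/methanol 8:2) applied at the same spot. Plates developed in the same eluent; DNA located by anisaldehyde spray (blue). Ethidium bromide as positive control.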

A549 = test: Cytotoxicity against human A549 cells assessed as growth inhibition at 10 uM after 48 hrs by sulphorhodamine B assay; format: functional; settings: A549, 48 h, read-out: GI; in short: as §1
HL-60(TB) = test: Cytotoxicity against human HL-60(TB) cells assessed as growth inhibition at 10 uM after 48 hrs by sulphorhodamine B assay; format: functional; settings: HL-60, 48 h, read-out: GI
In short: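 NCI-60 one-dose primary screen run to the Drug Evaluation Branch protocol. Cells are exposed to a single 10 µM concentration for 48 h continuously, and growth is read by SRB protein assay. Data are reported as percent growth of treated cells, expressed as % growth inhibition.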

SK-OV-3 = test: Cytotoxicity against human SKOV3 cells assessed as growth inhibition at 10 uM after 48 hrs by sulphorhodamine B assay; format: functional; settings: SK-OV-3, 48 h, read-out: GI; in short: as §1
SK-MEL-2 = test: Cytotoxicity against human SK-MEL-2 cells assessed as growth inhibition at 10 uM after 48 hrs by sulphorhodamine B assay; format: functional; settings: SK-MEL-2, 48 h, read-out: GI; in short: as §1
DU-145 = test: Cytotoxicity against human DU145 cells assessed as growth inhibition at 10 uM after 48 hrs by sulphorhodamine B assay; format: functional; settings: DU-145, 48 h, read-out: GI; in short: as §1
PC-3 = test: Cytotoxicity against human PC3 cells assessed as growth inhibition at 10 uM after 48 hrs by sulphorhodamine B assay; format: functional; settings: PC-3, 48 h, read-out: GI; in short: as §1
NCI/ADR-RES = test: Cytotoxicity against human NCI/ADR-RES cells assessed as growth inhibition at 10 uM after 48 hrs by sulphorhodamine B assay; format: functional; settings: read-out: GI; in short: as §1
MOLT-4 = test: Cytotoxicity against human MOLT4 cells assessed as growth inhibition at 10 uM after 48 hrs by sulphorhodamine B assay; format: functional; settings: MOLT-4, 48 h, read-out: GI; in short: as §1
SR = test: Cytotoxicity against human SR cells assessed as growth inhibition at 10 uM after 48 hrs by sulphorhodamine B assay; format: functional; settings: read-out: GI; in short: as §1
CAKI-1 = test: Cytotoxicity against human Caki1 cells assessed as growth inhibition at 10 uM after 48 hrs by sulphorhodamine B assay; format: functional; settings: CAKI-1, 48 h, read-out: GI; in short: as §1
T47D = test: Cytotoxicity against human T47D cells assessed as growth inhibition at 10 uM after 48 hrs by sulphorhodamine B assay; format: functional; settings: read-out: GI; in short: as §1
U-251 = test: Cytotoxicity against human U251 cells assessed as growth inhibition at 10 uM after 48 hrs by sulphorhodamine B assay; format: functional; settings: U-251, 48 h, read-out: GI; in short: as §1
M14 = test: Cytotoxicity against human M14 cells assessed as growth inhibition at 10 uM after 48 hrs by sulphorhodamine B assay; format: functional; settings: M14, 48 h, read-out: GI; in short: as §1
HT-29 = test: Cytotoxicity against human HT-29 cells assessed as growth inhibition at 10 uM after 48 hrs by sulphorhodamine B assay; format: functional; settings: HT-29, 48 h, read-out: GI; in short: as §1
NCI-H522 = test: Cytotoxicity against human NCI-H522 cells assessed as growth inhibition at 10 uM after 48 hrs by sulphorhodamine B assay; format: functional; settings: NCI-H522, 48 h, read-out: GI; in short: as §1
Hs-578T = test: Cytotoxicity against human Hs578T cells assessed as growth inhibition at 10 uM after 48 hrs by sulphorhodamine B assay; format: functional; settings: read-out: GI; in short: as §1
K562 = test: Cytotoxicity against human K562 cells assessed as growth inhibition at 10 uM after 48 hrs by sulphorhodamine B assay; format: functional; settings: K562, 48 h, read-out: GI; in short: as §1
OVCAR-5 = test: Cytotoxicity against human OVCAR5 cells assessed as growth inhibition at 10 uM after 48 hrs by sulphorhodamine B assay; format: functional; settings: OVCAR-5, 48 h, read-out: GI; in short: as §1
UO-31 = test: Cytotoxicity against human UO31 cells assessed as growth inhibition at 10 uM after 48 hrs by sulphorhodamine B assay; format: functional; settings: UO-31, 48 h, read-out: GI; in short: as §1
SF-268 = test: Cytotoxicity against human SF268 cells assessed as growth inhibition at 10 uM after 48 hrs by sulphorhodamine B assay; format: functional; settings: SF-268, 48 h, read-out: GI; in short: as §1
IGROV-1 = test: Cytotoxicity against human IGROV1 cells assessed as growth inhibition at 10 uM after 48 hrs by sulphorhodamine B assay; format: functional; settings: IGROV-1, 48 h, read-out: GI; in short: as §1
RPMI-8226 = test: Cytotoxicity against human RPMI8226 cells assessed as growth inhibition at 10 uM after 48 hrs by sulphorhodamine B assay; format: functional; settings: RPMI-8226, 48 h, read-out: GI; in short: as §1

CC1CCCc2c1nc1[nH]c(=S)n(-c3ccccc3)c(=N)c1c2-c1ccc(Cl)cc1 (configuration not stated)
inhibition of growth at 10 µM (HCT-116): 34% | inhibition of growth at 10 µM (RXF 393): 17.8% | inhibition of growth at 10 µM [1]: 31% | inhibition of growth at 10 µM (CCRF-CEM): 20.7% | inhibition of growth at 10 µM (SF-295): 12.8% | inhibition of growth at 10 µM (HCT-15): 10% | inhibition of growth at 10 µM (NCI-H23): 11.5% | inhibition of growth at 10 µM (A498): 25.2% | inhibition of growth at 10 µM (UACC-62): 25.3% | inhibition of growth at 10 µM (MCF7): < 10% | inhibition of growth at 10 µM (SK-MEL-5): 12% | inhibition of growth at 10 µM (SNB-19): < 10% | inhibition of growth at 10 µM (HOP-92): 26.2% | IC50 [2]: 0.097 µg/mL (≈ 0.224 µM) | inhibition of growth at 10 µM (LOX IMVI): 13.1% | inhibition of growth at 10 µM (OVCAR-4): 14.5% | inhibition of growth at 10 µM (MDA-MB-435): < 10% | inhibition of growth at 10 µM (SNB-75): 13.9% | inhibition of growth at 10 µM (ACHN): 11.3% | Activity [3]: Active | inhibition of growth at 10 µM (A549): 18.9% | inhibition of growth at 10 µM (HL-60(TB)): 24.2% | inhibition of growth at 10 µM (SK-OV-3): 10.4% | inhibition of growth at 10 µM (SK-MEL-2): 11.3% | inhibition of growth at 10 µM (DU-145): 13% | inhibition of growth at 10 µM (PC-3): 21% | inhibition of growth at 10 µM (NCI/ADR-RES): 11.4% | inhibition of growth at 10 µM (MOLT-4): 40% | inhibition of growth at 10 µM (SR): < 10% | inhibition of growth at 10 µM (CAKI-1): < 10% | inhibition of growth at 10 µM (T47D): 50% | inhibition of growth at 10 µM (U-251): 15.2% | inhibition of growth at 10 µM (M14): 17.3% | inhibition of growth at 10 µM (HT-29): < 10% | inhibition of growth at 10 µM (NCI-H522): 31% | inhibition of growth at 10 µM (Hs-578T): < 10% | inhibition of growth at 10 µM (K562): 28.5% | inhibition of growth at 10 µM (OVCAR-5): 14.3% | inhibition of growth at 10 µM (UO-31): 44.4% | inhibition of growth at 10 µM (SF-268): < 10% | inhibition of growth at 10 µM (IGROV-1): 33.3% | inhibition of growth at 10 µM (RPMI-8226): 66%
